From ChEMBL document CHEMBL4041524, “Synthesis and Characterization of a Novel γ-Aminobutyric Acid Type A (GABAA) Receptor Ligand That Combines Outstanding Metabolic Stability, Pharmacokinetics, and Anxiolytic Efficacy” (J Med Chem, 2016)

Tests used:
[1] = biological target: GABA-A receptor; alpha-2/beta-3/gamma-2 (Homo sapiens) (UniProt P18507+P28472+P47869); assay: Modulation of recombinant GABA alpha2beta3gamma2 receptor (unknown origin) expressed in Xenopus laevis oocytes assessed as change in GABA-induced EC(3 to 6) current at 100 nM by two-electrode voltage clamp assay; assay type: cell-based
How it was run: (§1)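 Xenopus laevis oocytes expressing α1, α2, α3 or α5 β3γ2 GABAARs were recorded by two-electrode voltage clamp. Modulation of the GABA EC3-6 current (taken as 100%) was tested at 100 nM, 1 μM and 10 μM in the same cells. Values are mean ± SEM, n = 3–4.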

Plasma = assay: Unbound plasma concentration in Sprague-Dawley rat at 10 mg/kg, ip measured after 4 hrs; assay type: ADME, organism-based; details: in vivo
How it was run: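 Male Sprague-Dawley rats (n = 3) received 10 mg/kg i.p., and total plasma concentration was measured at 4 h. Fraction unbound in plasma was determined in vitro by equilibrium dialysis with rat plasma protein. Unbound concentration was calculated as fraction unbound × total concentration.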

[2] = biological target: T1, GABA-A receptor; alpha-3/beta-3/gamma-2 (Homo sapiens, UniProt P18507+P28472+P34903); assay: Modulation of recombinant human GABA alpha3beta3gamma2 receptor expressed in HEK293 cells assessed as change in GABA-induced current at -80 mV holding potential preincubated for 3 mins followed by co-administration of GABA by electrophysiology method; assay type: cell-based
T1 sequence (P18507 whole entry): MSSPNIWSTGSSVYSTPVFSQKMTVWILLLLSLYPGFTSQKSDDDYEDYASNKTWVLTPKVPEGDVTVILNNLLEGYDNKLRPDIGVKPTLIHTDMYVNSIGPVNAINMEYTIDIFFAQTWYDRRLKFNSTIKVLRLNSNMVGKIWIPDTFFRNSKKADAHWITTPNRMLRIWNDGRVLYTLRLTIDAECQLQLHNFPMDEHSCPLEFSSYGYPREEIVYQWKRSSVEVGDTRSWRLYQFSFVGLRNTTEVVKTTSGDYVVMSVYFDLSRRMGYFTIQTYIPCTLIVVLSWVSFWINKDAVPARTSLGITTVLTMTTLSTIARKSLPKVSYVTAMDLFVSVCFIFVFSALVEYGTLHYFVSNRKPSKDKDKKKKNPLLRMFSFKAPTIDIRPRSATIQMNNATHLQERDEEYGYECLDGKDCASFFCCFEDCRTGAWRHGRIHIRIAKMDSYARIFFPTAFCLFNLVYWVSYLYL
T1 sequence (P28472 whole entry): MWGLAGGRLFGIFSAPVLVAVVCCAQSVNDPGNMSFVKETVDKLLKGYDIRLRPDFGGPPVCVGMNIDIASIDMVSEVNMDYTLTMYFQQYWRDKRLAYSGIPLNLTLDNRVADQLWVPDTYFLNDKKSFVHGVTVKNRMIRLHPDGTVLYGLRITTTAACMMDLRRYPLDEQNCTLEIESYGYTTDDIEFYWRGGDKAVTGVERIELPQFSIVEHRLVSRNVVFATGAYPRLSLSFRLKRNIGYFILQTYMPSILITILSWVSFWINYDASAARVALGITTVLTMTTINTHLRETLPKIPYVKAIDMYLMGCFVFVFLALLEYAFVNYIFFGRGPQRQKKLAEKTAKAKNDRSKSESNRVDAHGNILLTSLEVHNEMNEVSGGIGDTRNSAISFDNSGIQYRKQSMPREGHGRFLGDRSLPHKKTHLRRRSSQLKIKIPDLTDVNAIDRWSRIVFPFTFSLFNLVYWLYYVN
T1 sequence (P34903 whole entry): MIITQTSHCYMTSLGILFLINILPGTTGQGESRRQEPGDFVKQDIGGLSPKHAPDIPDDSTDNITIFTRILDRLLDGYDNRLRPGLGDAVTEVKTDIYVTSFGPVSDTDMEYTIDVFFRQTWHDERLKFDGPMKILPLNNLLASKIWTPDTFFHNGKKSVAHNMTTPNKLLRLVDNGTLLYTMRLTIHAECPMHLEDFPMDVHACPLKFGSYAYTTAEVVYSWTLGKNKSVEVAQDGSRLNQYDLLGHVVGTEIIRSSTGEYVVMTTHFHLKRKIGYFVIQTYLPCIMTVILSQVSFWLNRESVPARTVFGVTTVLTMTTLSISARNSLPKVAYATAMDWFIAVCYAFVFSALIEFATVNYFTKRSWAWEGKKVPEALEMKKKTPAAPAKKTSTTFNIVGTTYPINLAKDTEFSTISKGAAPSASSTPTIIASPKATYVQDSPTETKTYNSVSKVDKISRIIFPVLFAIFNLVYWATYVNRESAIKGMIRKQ

[3] = biological target: GABA-A receptor; alpha-3/beta-3/gamma-2 (Homo sapiens) (UniProt P18507+P28472+P34903); assay: Modulation of recombinant GABA alpha3beta3gamma2 receptor (unknown origin) expressed in Xenopus laevis oocytes assessed as change in GABA-induced EC(3 to 6) current at 1 uM by two-electrode voltage clamp assay; assay type: cell-based; how it was run: as §1
[4] = biological target: GABA-A receptor; alpha-5/beta-3/gamma-2 (Homo sapiens) (UniProt P18507+P28472+P31644); assay: Modulation of recombinant GABA alpha5beta3gamma2 receptor (unknown origin) expressed in Xenopus laevis oocytes assessed as change in GABA-induced EC(3 to 6) current at 1 uM by two-electrode voltage clamp assay; assay type: cell-based; how it was run: as §1
[5] = biological target: T2, GABA-A receptor; alpha-2/beta-3/gamma-2 (Homo sapiens, UniProt P18507+P28472+P47869); assay: Modulation of recombinant human GABA alpha2beta3gamma2 receptor expressed in HEK293 cells assessed as change in GABA-induced current at -80 mV holding potential preincubated for 3 mins followed by co-administration of GABA by electrophysiology method; assay type: cell-based
T2 sequence (P18507 whole entry): T1 sequence (P18507 whole entry)
T2 sequence (P28472 whole entry): T1 sequence (P28472 whole entry)
T2 sequence (P47869 whole entry): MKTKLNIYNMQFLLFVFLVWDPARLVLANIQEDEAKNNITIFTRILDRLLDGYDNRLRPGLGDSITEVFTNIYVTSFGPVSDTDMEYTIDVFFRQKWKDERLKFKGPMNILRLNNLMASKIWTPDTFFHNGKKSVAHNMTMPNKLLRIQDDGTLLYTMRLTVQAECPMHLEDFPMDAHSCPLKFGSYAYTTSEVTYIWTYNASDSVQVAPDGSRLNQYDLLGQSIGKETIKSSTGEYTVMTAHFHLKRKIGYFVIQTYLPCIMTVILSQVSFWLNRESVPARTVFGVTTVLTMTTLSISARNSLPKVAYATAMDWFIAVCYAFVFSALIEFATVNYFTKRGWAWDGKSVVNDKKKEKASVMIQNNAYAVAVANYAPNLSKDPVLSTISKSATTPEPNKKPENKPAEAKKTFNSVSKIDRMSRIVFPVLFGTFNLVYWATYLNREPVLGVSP

[6] = Cmax in femoral artery/vein cannulated Sprague-Dawley rat at 10 mg/kg, ip administered […] as single dose by LC-MS/MS analysis; assay type: ADME, organism-based; design: dose 10 mg/kg, route intraperitoneal; details: in vivo
How it was run: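 Male Sprague-Dawley rats (n = 3 per time point) were dosed 1 mg/kg i.v. or 10 mg/kg i.p. Plasma concentrations were measured at set time points. Clearance, Vdss and T½ came from the i.v. arm, and AUC, Cmax and Tmax from the i.p. arm.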

C#Cc1ccc2c(c1)C(c1ccccn1)=NCc1c(-c3cnco3)ncn1-2
Activity [1]: 100%
Cp(f) (Plasma): 0.552 µM
EC50 [2]: 205 nM
Activity [3]: 188%
Activity [4]: 158%
EC50 [5]: 118 nM
Cmax [6]: 3.09 µM
